Screening results: PubChem, The Scripps Research Institute Molecular Screening Center
This is a sample that favours compounds with a hit; in the whole collection about 4.6% have one here.
CHO parental Ca – ATP-evoked calcium signal inhibitors, parental CHO, primary screen, counter-screen for OX1R antagonist project, cell-based, fluorescence, Fluo-8 calcium dye; parental CHO-K1, ATP-induced calcium, Fluo-8 fluorescence; inhibition, % at 5.6 µM; AID 463079, 2010; actives 0.63% (n = 330,000);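 active = inhibition above that plate's mean sample inhibition plus 3 SD, cut at about 26% in these data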;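 also: 0% = ATP-challenged DMSO wells and 100% = DMSO wells without ATP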
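Assay system – parental CHO cells · Reagent – ATP stimulus · Detection – intracellular calcium via Fluo-8 no-wash fluorescent dye · Evaluation – percent inhibition of ATP-evoked calcium rise, normalized to controls · Controls – ATP wells versus no-ATP DMSO wells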
OX1R antag-1 – antagonists of human orexin 1 receptor (OX1R); OX1R-expressing cells, FRET antagonist read-out; inhibition, % at 6.6 µM; actives 1.8% (n = 330,000); in the data active = inhibition mostly above about 38%, no sharp cut-off; inactive = mostly below about 40%;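 also: 0% = agonist challenge alone and 100% = reference antagonist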
Target sequence (O43613 whole entry, looked up): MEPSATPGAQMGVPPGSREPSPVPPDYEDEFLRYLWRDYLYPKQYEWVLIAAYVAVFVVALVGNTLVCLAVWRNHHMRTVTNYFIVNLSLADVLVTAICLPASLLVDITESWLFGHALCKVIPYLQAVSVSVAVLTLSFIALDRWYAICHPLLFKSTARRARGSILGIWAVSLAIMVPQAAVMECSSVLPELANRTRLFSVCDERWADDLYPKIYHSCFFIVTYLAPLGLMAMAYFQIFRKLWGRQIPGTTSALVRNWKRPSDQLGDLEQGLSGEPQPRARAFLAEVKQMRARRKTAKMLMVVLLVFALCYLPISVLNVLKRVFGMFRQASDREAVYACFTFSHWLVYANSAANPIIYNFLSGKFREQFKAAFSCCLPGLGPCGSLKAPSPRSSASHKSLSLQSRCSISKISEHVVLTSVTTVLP
OX1R antag-2 – OX1R (HCRTR1) antagonists, primary screen, fluorescence, CHO/OX1R cells, Fluo-8 calcium, orexin A; Orexin/Hypocretin receptor type 1 (Homo sapiens), O43613; Fluo-8 calcium fluorescence; inhibition, % at 5 µM; actives 0.43% (n = 330,000); AID 434989, 2010;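 active = inhibition above its plate's threshold, mean inhibition of all tested compounds on the plate plus 3 SD, cut at about 37% in these data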;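 also: 0% = orexin A challenge wells and 100% = SB-334867-A antagonist wells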
GPR7 antagonist – GPR7 receptor antagonists, primary screen, cell-based, fluorescence, single concentration. GPR7-expressing cells, fluorescence antagonist assay. inhibition, % at 4.4 µM. actives 1.1% (n = 290,000). AID 1861, 2009; in the data active = inhibition above about 16%, passing the limit was not always enough;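 also: cells stimulated with the agonist NPW; 0% = agonist with vehicle and 100% = vehicle without agonist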
TAAR1 antagonist – human TAAR1 antagonists, primary screen, Fluo-8 calcium fluorescence, CHO RD-HGA16 cells; AID 624466, 2012; Trace amine-associated receptor 1 (Homo sapiens), Q96RJ0; antagonist; inhibition, % at 3 µM; actives 1.5% (n = 360,000);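 active = inhibition above a per-plate cutoff, the mean inhibition of test compounds on that plate plus 3 SD, cut at about 49% in these data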;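 also: 0% = DMSO plus EC80 beta-PEA response and 100% = DMSO alone without agonist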
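Material: CHO RD-HGA16 cells bearing hTAAR1; compound dosing: one-point dosing, 3 µM nominal final; schedule: dye loading 75 min at 37 °C, then 30 min room temperature; measured by: calcium fluorescence with Fluo-8; control set: vehicle and agonist controls; replication: n of 1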
TAAR1 ag – human TAAR1 agonists, primary screen, Fluo-8 calcium fluorescence, CHO RD-HGA16 cells; Trace amine-associated receptor 1 (Homo sapiens), Q96RJ0; vehicle wells 0%, saturating PEA agonist 100%; activation, % at 3 µM; actives 0.99% (n = 360,000);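 active = activation above the mean activation of all test compounds in the run plus 3 SD, cut at about 38% in these data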
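System: CHO RD-HGA16 cells carrying human TAAR1 plus Gα16; Incubation: 17-24 h seeding, 75 min 37 °C dye, 30 min RT; Measured by: Fluo-8 fluorescence, 5 s baseline then 140 s kinetic read; Control set: DMSO and PEA EC100; Replication: single well for each compound.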
nonsel antag count – nonselective antagonists in TAAR1 counter-screen cells, counter-screen for hTAAR1 antagonist project, cell-based, fluorescence, calcium. shares compounds with TAAR1 antagonist. counterscreen cell line, antagonist mode. inhibition, % at 3 µM. actives 77% (n = 2,400). AID 651780, 2012; in the data active = inhibition above about 22%;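 also: CHO-Ga16 host cells stimulated with ATP at an EC80 level; 0% = agonist EC80 plus vehicle and 100% = vehicle without agonist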
TAAR1 antag conf – human TAAR1 antagonists, retest of hits, confirmation, cell-based, fluorescence; shares compounds with TAAR1 antagonist; TAAR1-expressing cells, fluorescence antagonist read-out; inhibition, % at 3 µM; actives 40% (n = 2,400); in the data active = inhibition above about 49%;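 also: CHO-Ga16 host cells challenged with agonist PEA near its EC80; 0% = agonist at EC80 plus vehicle and 100% = vehicle with no agonist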
Ga16 ag counter – calcium activation in Ga16-expressing cells, counter-screen for TAAR1 antagonist project, cell-based, fluorescence; shares compounds with TAAR1 antagonist; agonist counterscreen; activation, % at 3 µM; actives 18% (n = 2,400); in the data active = activation above about 12%;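 also: 0% = vehicle wells and 100% = saturating stimulus response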
TAAR1 ag count – TAAR1 activation by candidate antagonists – cell-based, fluorescence, counter-screen for TAAR1 antagonist project; shares compounds with TAAR1 antagonist; AID 651955, 2012; activation, % at 3 µM; actives 2% (n = 2,400); hTAAR1 cell line, agonist mode; in the data active = activation above about 37%;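 also: CHO cells stably expressing TAAR1 with calcium dye readout; 0% = DMSO vehicle and 100% = full agonist response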
Active calls of the source: *.

`C=CCN1C(c2ccc(Br)cc2)=CS/C1=C(\C#N)c1nnc(N2CCOCC2)n1-c1ccccc1` gave TAAR1 antagonist 58*, TAAR1 ag 7, nonsel antag count 24*, TAAR1 antag conf 23, Ga16 ag counter 5 and TAAR1 ag count 6.
NC(=O)c1ccc(NC(=O)CN2CCN(S(=O)(=O)c3ccc4c(c3)OCCO4)CC2)cc1 was read as CHO parental Ca -6, OX1R antag-1 2, OX1R antag-2 -5, TAAR1 antagonist -8 and TAAR1 ag 0.
Cc1ccc(N=Cc2c(O)c3ccccc3oc2=O)c(C)c1 was read as CHO parental Ca -8, OX1R antag-1 2, OX1R antag-2 -9, GPR7 antagonist -13, TAAR1 antagonist -21 and TAAR1 ag 0.
For NNc1nc(-c2ccccc2)nc2sc3c(c12)CCCC3 the results were CHO parental Ca -19, OX1R antag-1 8, OX1R antag-2 -17, GPR7 antagonist -8, TAAR1 antagonist -17 and TAAR1 ag 1.
CCN(CC)S(=O)(=O)c1ccc(OC)c(NC(=O)C(C)Oc2ccc3c(C)cc(=O)oc3c2)c1 (stereo not given) was read as CHO parental Ca -14, OX1R antag-1 28, OX1R antag-2 -11, GPR7 antagonist -1, TAAR1 antagonist 103*, TAAR1 ag 1, nonsel antag count 8, TAAR1 antag conf -8, Ga16 ag counter 9 and TAAR1 ag count 13.
CC(=O)Nc1ccc(C(=O)N/N=C/c2ccccc2OC(=O)c2ccc(Cl)cc2)cc1 was read as CHO parental Ca -22, OX1R antag-1 7, OX1R antag-2 -34, GPR7 antagonist 1, TAAR1 antagonist 52*, TAAR1 ag 10, nonsel antag count 35*, TAAR1 antag conf 42, Ga16 ag counter 8 and TAAR1 ag count 10.
`COc1ccc(CN2C(=O)C(C)Nc3ncnc(N4CCN(c5ccccn5)CC4)c32)cc1` (stereo not given) gave CHO parental Ca -14, OX1R antag-1 3, OX1R antag-2 -22, TAAR1 antagonist 17 and TAAR1 ag 17.
Screening CCN=C1SC(C(=O)Nc2cccc(OCC)c2)CC(=O)N1CC (stereo not given) returned CHO parental Ca -4, OX1R antag-1 1, OX1R antag-2 -4, GPR7 antagonist 8, TAAR1 antagonist 74*, TAAR1 ag 19, nonsel antag count 36*, TAAR1 antag conf 60*, Ga16 ag counter 8 and TAAR1 ag count 11.
CCOC(=O)Cc1ccc(NCc2ccc(Cl)cc2)cc1 was read as CHO parental Ca 5, OX1R antag-1 15, OX1R antag-2 -6, GPR7 antagonist 1, TAAR1 antagonist 7 and TAAR1 ag 0.
`CCCC(C(=O)NC1CCCC1)N(Cc1ccc2c(c1)OCO2)C(=O)c1snc(C(N)=O)c1N` (stereo not given) gave CHO parental Ca -29, OX1R antag-1 11, OX1R antag-2 -7, GPR7 antagonist 12, TAAR1 antagonist 63*, TAAR1 ag 17, nonsel antag count 28*, TAAR1 antag conf 49*, Ga16 ag counter 9 and TAAR1 ag count 11.
Screening COc1ccc(O)c(/C=N/NC(=S)Nc2cccc(S(=O)(=O)N(C)C)c2)c1 returned CHO parental Ca 14, OX1R antag-1 28, OX1R antag-2 -2, GPR7 antagonist -2, TAAR1 antagonist 68*, TAAR1 ag 25, nonsel antag count 50*, TAAR1 antag conf 62*, Ga16 ag counter 19* and TAAR1 ag count 25.
Screening COc1ccc2[nH]c3c(=O)n(/N=C/[C@H]4C(C)C=C(C)CC4C)c(=O)[nH]c3c2c1 (stereo not given in full) returned CHO parental Ca -8, OX1R antag-1 24, OX1R antag-2 -18, GPR7 antagonist 15, TAAR1 antagonist 60*, TAAR1 ag 18, nonsel antag count 34*, TAAR1 antag conf 48, Ga16 ag counter 9 and TAAR1 ag count 10.
Screening CC(C)(C)[C@@H]1COC(=O)[C@@H](Cc2ccc(F)cc2)CC/C=C\C[C@@H](CC(=O)N(CCO)Cc2ccccc2)C(=O)N1 returned CHO parental Ca -9, OX1R antag-1 10, OX1R antag-2 -23, TAAR1 antagonist 5 and TAAR1 ag 9.
Screening O=C(CN1C(=O)C2C3C=CC(C3)C2C1=O)OCC(=O)c1ccc(Cl)cc1 (stereo not given) returned GPR7 antagonist -7, TAAR1 antagonist 0 and TAAR1 ag 2.
Screening CCN=C(NCC)SC1CC(=O)N(c2cccc(OCC)c2)C1=O (stereo not given) returned CHO parental Ca -17, OX1R antag-1 19, OX1R antag-2 -14, GPR7 antagonist -22, TAAR1 antagonist 71*, TAAR1 ag 23, nonsel antag count 26*, TAAR1 antag conf 50*, Ga16 ag counter 11 and TAAR1 ag count 12.
For Oc1c(Br)cc(Br)c2cccnc12 the results were TAAR1 antagonist 13 and TAAR1 ag -2.
CC(C)CCNC(=O)C(c1ccc(O)cc1)N(Cc1cccs1)C(=O)C1COc2ccccc2O1 (stereo not given) was read as CHO parental Ca -20, OX1R antag-1 20, OX1R antag-2 -11, GPR7 antagonist -8, TAAR1 antagonist 57*, TAAR1 ag 5, nonsel antag count 27*, TAAR1 antag conf 54*, Ga16 ag counter 4 and TAAR1 ag count 1.
`Cc1nn(C)cc1C(C(=O)NC1CCCCC1)N(Cc1ccc(F)cc1)C(=O)c1cnccn1` (stereo not given) gave CHO parental Ca -7, OX1R antag-1 13, OX1R antag-2 -21, GPR7 antagonist -19, TAAR1 antagonist -1 and TAAR1 ag 1.
